From ChEMBL document CHEMBL4330056, “Synthesis and Cytotoxic and Antiviral Profiling of Pyrrolo- and Furo-Fused 7-Deazapurine Ribonucleosides” (J Med Chem, 2018)
The source made the active and inactive calls. The rule behind the calls is not given here.

How the values were obtained:
Hepatitis C virus [1] = experiment: Antiviral activity against Hepatitis C virus genotype 1b infected in human Huh-luc replicon cells after 3 days by luciferase assay; assay type: functional, organism-based, Hepacivirus hominis; details: subtype 1b, 72 h
Hepatitis C virus [2] = experiment: Antiviral activity against Hepatitis C virus genotype 2a infected in human Huh-luc replicon cells after 3 days by luciferase assay; assay type: functional, organism-based, Hepacivirus hominis; details: subtype 2a, 72 h
BJ = experiment: Antiproliferative activity against human BJ cells after 3 days by MTS assay; details: 72 h
MRC5 = experiment: Antiproliferative activity against human MRC5 cells after 3 days by MTS assay; details: MRC5, 72 h
A549 = experiment: Antiproliferative activity against human A549 cells after 3 days by MTS assay; assay type: functional, cell-based; details: A549, 72 h
[3] = Antiproliferative activity against human CEM-DNR-bulk cells after 3 days by MTS assay; details: 72 h
HCT-116 [4] = experiment: Antiproliferative activity against human HCT116 cells after 3 days by MTS assay; assay type: functional, cell-based; details: HCT-116, 72 h
HCT-116 [5] = experiment: Antiproliferative activity against p53 gene knocked out human HCT116 cells after 3 days by MTS assay; assay type: functional, cell-based; details: HCT-116, 72 h
K562 = experiment: Antiproliferative activity against human K562 cells after 3 days by MTS assay; assay type: functional, cell-based; details: K562, 72 h
[6] = Antiproliferative activity against human K562-TAX cells after 3 days by MTS assay; assay type: functional, cell-based; details: 72 h
U2OS = experiment: Antiproliferative activity against human U2OS cells after 3 days by MTS assay; assay type: functional, cell-based; details: 72 h
HL-60 = experiment: Antiproliferative activity against human HL60 cells after 72 hrs by XTT assay; assay type: functional, cell-based; details: HL-60, 72 h
HepG2 = experiment: Antiproliferative activity against human HepG2 cells after 72 hrs by XTT assay; assay type: functional, cell-based; details: HepG2, 72 h
HeLa S3 = experiment: Antiproliferative activity against human HeLaS3 cells after 72 hrs by XTT assay; assay type: functional, cell-based; details: HeLa S3, 72 h
CCRF-CEM [7] = experiment: Induction of cell cycle arrest in human CCRF-CEM cells assessed as accumulation at subG1 phase at IC50 concentration after 24 hrs by propidium iodide-staining based flow cytometry (reference value: 3.45%); assay type: functional
CCRF-CEM [8] = experiment: Induction of cell cycle arrest in human CCRF-CEM cells assessed as accumulation at subG1 phase at 5 times IC50 concentration after 24 hrs by propidium iodide-staining based flow cytometry (reference value: 3.45%); assay type: functional
CCRF-CEM [9] = experiment: Induction of cell cycle arrest in human CCRF-CEM cells assessed as accumulation at G0/G1 phase at IC50 concentration after 24 hrs by propidium iodide-staining based flow cytometry (reference value: 39.70%); assay type: functional
CCRF-CEM [10] = experiment: Induction of cell cycle arrest in human CCRF-CEM cells assessed as accumulation at G0/G1 phase at 5 times IC50 concentration after 24 hrs by propidium iodide-staining based flow cytometry (reference value: 39.70%); assay type: functional
CCRF-CEM [11] = experiment: Induction of cell cycle arrest in human CCRF-CEM cells assessed as accumulation at S phase at IC50 concentration after 24 hrs by propidium iodide-staining based flow cytometry (reference value: 41.08%); assay type: functional
CCRF-CEM [12] = experiment: Induction of cell cycle arrest in human CCRF-CEM cells assessed as accumulation at G2/M phase at 5 times IC50 concentration after 24 hrs by propidium iodide-staining based flow cytometry (reference value: 19.22%); assay type: functional
CCRF-CEM [13] = experiment: Inhibition of DNA synthesis in human CCRF-CEM cells assessed as DNA synthesis level at IC50 concentration after 24 hrs by BrdU incorporation assay (reference value: 43.39%); assay type: functional; design: scale not given: the % may be the effect or the level left
CCRF-CEM [14] = experiment: Inhibition of DNA synthesis in human CCRF-CEM cells assessed as DNA synthesis level at 5 times IC50 concentration after 24 hrs by BrdU incorporation assay (reference value: 43.39%); assay type: functional; design: scale not given: the % may be the effect or the level left
CCRF-CEM [15] = experiment: Inhibition of RNA synthesis in human CCRF-CEM cells assessed as RNA synthesis level at IC50 concentration after 24 hrs by BrU incorporation assay (reference value: 49.89%); assay type: functional; design: scale not given: the % may be the effect or the level left
CCRF-CEM [16] = experiment: Inhibition of RNA synthesis in human CCRF-CEM cells assessed as RNA synthesis level at 5 times IC50 concentration after 24 hrs by BrU incorporation assay (reference value: 49.89%); assay type: functional; design: scale not given: the % may be the effect or the level left
Adenosine kinase [17] = molecular target: T1, Adenosine kinase (Homo sapiens, UniProt P55263); experiment: Substrate activity at recombinant human ADK assessed as compound phosphorylation at 50 uM after 20 mins in presence of [3H]-adenosine by UPLC; assay type: ADME
Adenosine kinase [18] = molecular target: T1, Adenosine kinase; experiment: Inhibition of recombinant human ADK using [3H]-adenosine as substrate after 20 mins by TLC scanner-based analysis relative to control
Procedure, shortened: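 ADK inhibition: 50 μM adenosine substrate with 10 μM test compound and 97 ng enzyme, 20 min at 37 °C.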

[19] = Chemical stability of the compound assessed as compound remaining after 15 mins relative to control; assay type: physicochemical; details: read-out: Stability
[20] = Chemical stability of the compound assessed as compound remaining after 30 mins relative to control; assay type: physicochemical; details: read-out: Stability
[21] = Chemical stability of the compound assessed as compound remaining after 60 mins relative to control; assay type: physicochemical; details: read-out: Stability
[22] = Chemical stability of the compound assessed as compound remaining after 120 mins relative to control; assay type: physicochemical; details: read-out: Stability
[23] = Stability in human plasma assessed as compound remaining at 3.3 umol/L after 15 mins by RF-MS analysis relative to control; assay type: ADME, cell-free; details: read-out: Stability
[24] = Stability in human plasma assessed as compound remaining at 3.3 umol/L after 30 mins by RF-MS analysis relative to control; assay type: ADME, cell-free; details: read-out: Stability
[25] = Stability in human plasma assessed as compound remaining at 3.3 umol/L after 60 mins by RF-MS analysis relative to control; assay type: ADME, cell-free; details: read-out: Stability
[26] = Metabolic stability in human liver microsomes assessed as compound remaining at 5 umol/L after 15 mins relative to control; assay type: ADME, Microsome; details: read-out: Stability
Procedure, shortened: (§1)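 Human microsomal fraction; percent compound remaining over time.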

[27] = Metabolic stability in human liver microsomes assessed as compound remaining at 5 umol/L after 30 mins relative to control; assay type: ADME, Microsome; details: read-out: Stability; procedure, shortened: as §1
[28] = Metabolic stability in human liver microsomes assessed as compound remaining at 5 umol/L after 60 mins relative to control; assay type: ADME, Microsome; details: read-out: Stability; procedure, shortened: as §1
[29] = Protein binding in human plasma; assay type: ADME, cell-free; details: read-out: PPB (converted)
[30] = Effective permeability of the compound at 20 umol/L by PAMPA; assay type: ADME; details: 20 µM
Influenza A virus = experiment: Antiviral activity against Influenza A virus (A/Mexico/4108/2009(H1N1)) infected in MDCK cells assessed as inhibited virus-induced cytopathic effect incubated for 2 days by XTT assay; assay type: functional, organism-based
Human orthopneumovirus = experiment: Antiviral activity against Human respiratory syncytial virus A2 infected in Hep2 cells assessed as reduction in virus-induced cytopathic effect incubated for 4 days by CellTiter-Glo viability reagent based assay; assay type: functional, organism-based
Coxsackievirus B3 = experiment: Antiviral activity against Human coxsackie B3 Nancy infected in human HeLa cells assessed as inhibited virus-induced cytopathic effect incubated for 2 days by XTT assay; assay type: functional, organism-based
Human alphaherpesvirus 1 = experiment: Antiviral activity against human herpesvirus 1 HF infected in African green monkey Vero cells assessed as inhibited virus-induced cytopathic effect incubated for 3 days by XTT assay; assay type: functional, organism-based
dengue virus type 2 = experiment: Antiviral activity against Dengue virus 2 Thailand/16681/84 infected in African green monkey Vero cells assessed as inhibition of virus replication incubated for 3 days by fluorescence microscopy; assay type: functional, organism-based

T1 sequence (P55263 whole entry): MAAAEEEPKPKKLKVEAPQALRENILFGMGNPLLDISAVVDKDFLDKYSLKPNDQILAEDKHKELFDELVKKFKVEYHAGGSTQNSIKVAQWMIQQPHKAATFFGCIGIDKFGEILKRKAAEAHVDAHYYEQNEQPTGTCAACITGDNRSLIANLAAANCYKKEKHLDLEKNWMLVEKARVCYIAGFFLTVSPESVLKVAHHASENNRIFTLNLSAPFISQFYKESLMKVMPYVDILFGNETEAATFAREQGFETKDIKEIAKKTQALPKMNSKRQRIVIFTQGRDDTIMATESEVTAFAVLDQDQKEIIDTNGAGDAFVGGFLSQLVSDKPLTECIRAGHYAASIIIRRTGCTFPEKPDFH

**Q.** Which results are given for `CSc1ncnc2c1c1occc1n2[C@@H]1O[C@H](CO)[C@@H](O)[C@H]1O`?
**A.** EC50 (Hepatitis C virus [1]): 280 nM; EC50 (Hepatitis C virus [2]): 240 nM; IC50 (BJ): 490 nM; IC50 (MRC5): 9370 nM; IC50 (A549): 4860 nM; IC50 [3]: 5570 nM; IC50 (HCT-116 [4]): 220 nM; IC50 (HCT-116 [5]): 210 nM; IC50 (K562): 270 nM; IC50 [6]: 2700 nM; IC50 (U2OS): 340 nM; IC50 (HL-60): 290 nM; IC50 (HepG2): 2010 nM; IC50 (HeLa S3): 2960 nM; Activity (CCRF-CEM [7]): 6.52%; Activity (CCRF-CEM [8]): 14.06%; Activity (CCRF-CEM [9]): 44.43%; Activity (CCRF-CEM [10]): 33.16%; Activity (CCRF-CEM [11]): 38.26%; Activity (CCRF-CEM [12]): 13.3%; Activity (CCRF-CEM [13]): 39.68%; Activity (CCRF-CEM [14]): 41.8%; Activity (CCRF-CEM [15]): 0.39%; Activity (CCRF-CEM [16]): 6.55%; Activity (Adenosine kinase [17]): 56%; IC50 (Adenosine kinase [18]): > 10000 nM; remaining at 0.25 h [19]: 99%; remaining at 0.5 h [20]: 99%; remaining at 1 h [21]: 99%; remaining at 2 h [22]: 96%; remaining at 0.25 h, 3.3 µM [23]: 99%; remaining at 0.5 h, 3.3 µM [24]: 99%; remaining at 1 h, 3.3 µM [25]: 98%; remaining at 0.25 h, 5 µM [26]: 100%; remaining at 0.5 h, 5 µM [27]: 99%; remaining at 1 h, 5 µM [28]: 98%; fraction unbound [29]: 0.16; log(permeability) [30]: -5.99; Activity (Influenza A virus): inactive; Activity (Human orthopneumovirus): inactive; Activity (Coxsackievirus B3): inactive; Activity (Human alphaherpesvirus 1): inactive; Activity (dengue virus type 2): inactive

**Q.** With `Cc1ncnc2c1c1c(ccn1C)n2[C@@H]1O[C@H](CO)[C@@H](O)[C@H]1O` as the compound, how does the EC50 (Hepatitis C virus [1]) read?
**A.** 190 nM

**Q.** And the EC50 (Hepatitis C virus [2])?
**A.** 120 nM

**Q.** And the IC50 (BJ)?
**A.** 3910 nM

**Q.** And the IC50 (MRC5)?
**A.** 50000 nM

**Q.** And the IC50 (A549)?
**A.** 2080 nM

**Q.** And the IC50 [3]?
**A.** > 50000 nM

**Q.** What about the IC50 (HCT-116 [4]) of the same compound?
**A.** 330 nM

**Q.** What about the IC50 (HCT-116 [5]) of the same compound?
**A.** 330 nM

**Q.** And the IC50 (K562)?
**A.** 400 nM

**Q.** And the IC50 [6]?
**A.** > 50000 nM

**Q.** What about the IC50 (U2OS) of the same compound?
**A.** 610 nM

**Q.** And the IC50 (HL-60)?
**A.** 1510 nM

**Q.** What about the IC50 (HepG2) of the same compound?
**A.** 1130 nM

**Q.** What about the IC50 (HeLa S3) of the same compound?
**A.** 1190 nM

**Q.** What about the Activity (CCRF-CEM [7]) of the same compound?
**A.** 5.1%

**Q.** What about the Activity (CCRF-CEM [8]) of the same compound?
**A.** 10.99%

**Q.** What about the Activity (CCRF-CEM [9]) of the same compound?
**A.** 31.75%

**Q.** What about the Activity (CCRF-CEM [10]) of the same compound?
**A.** 34.66%

**Q.** What about the Activity (CCRF-CEM [11]) of the same compound?
**A.** 51.03%

**Q.** And the Activity (CCRF-CEM [12])?
**A.** 13.14%

**Q.** And the Activity (CCRF-CEM [13])?
**A.** 48.49%

**Q.** What about the Activity (CCRF-CEM [14]) of the same compound?
**A.** 59.89%

**Q.** What about the Activity (CCRF-CEM [15]) of the same compound?
**A.** 53.62%

**Q.** What about the Activity (CCRF-CEM [16]) of the same compound?
**A.** 35.91%

**Q.** And the Activity (Adenosine kinase [17])?
**A.** 42%

**Q.** And the IC50 (Adenosine kinase [18])?
**A.** > 10000 nM

**Q.** What about the remaining at 0.25 h [19] of the same compound?
**A.** 98%

**Q.** And the remaining at 0.5 h [20]?
**A.** 97%

**Q.** What about the remaining at 1 h [21] of the same compound?
**A.** 93%

**Q.** What about the remaining at 2 h [22] of the same compound?
**A.** 91%

**Q.** What about the remaining at 0.25 h, 3.3 µM [23] of the same compound?
**A.** 98%

**Q.** And the remaining at 0.5 h, 3.3 µM [24]?
**A.** 83%

**Q.** What about the remaining at 1 h, 3.3 µM [25] of the same compound?
**A.** 81%

**Q.** And the remaining at 0.25 h, 5 µM [26]?
**A.** 99%

**Q.** And the remaining at 0.5 h, 5 µM [27]?
**A.** 98%

**Q.** And the remaining at 1 h, 5 µM [28]?
**A.** 97%

**Q.** And the fraction unbound [29]?
**A.** 0.71

**Q.** And the “log(permeability)” value [30]?
**A.** -6.87

**Q.** And the Activity (Influenza A virus)?
**A.** inactive

**Q.** What about the Activity (Human orthopneumovirus) of the same compound?
**A.** inactive

**Q.** What about the Activity (Coxsackievirus B3) of the same compound?
**A.** inactive

**Q.** What about the Activity (Human alphaherpesvirus 1) of the same compound?
**A.** inactive

**Q.** What about the Activity (dengue virus type 2) of the same compound?
**A.** inactive
